ChEMBL document CHEMBL1156127, “Synthesis, anticonvulsant activity and 3D-QSAR study of some prop-2-eneamido and 1-acetyl-pyrazolin derivatives of aminobenzothiazole” (Eur J Med Chem, 2010)

Columns and labels:
[1] = tested on: Mus musculus; assay: Behavioral effect in albino mouse assessed as change in locomotor activity during 10 mins at 100 umol/kg, ip after 0.5 hrs; type: functional
Method in brief: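 Mouse activity counted by actophotometer for 10 min 24 h before dosing, then again 0.5 h after 100 µmol/kg ip. % change = 100 − [(post × 100)/pre]. N = 6, mean ± SEM, Student's t test at p < 0.05.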

[2] = species on record: Mus musculus; assay: Protection index, ratio of TD50 to ED50 by MES test for albino mouse; type: functional
Method in brief: (§1)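 Mice were trained on a 3.2 cm rod turning at 6 rpm, then dosed ip at 20–1000 µmol/kg and tested at 0.5 h. […] PI = TD50/ED50, with ED50 from the MES test.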

[3] = Neurotoxicity in ip dosed albino mouse during 1 min by rotarod test; type: toxicity, organism-based; conditions: in vivo; method in brief: as §1
[4] = tested on: Mus musculus; assay: Anticonvulsant activity in ip dosed albino mouse treated 0.5 hrs before PTZ challenge by scPTZ test; type: functional
Method in brief: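 Compound given ip (20–1000 µmol/kg in 0.5% methyl cellulose) 0.5 h before pentylenetetrazole, which was dissolved in 0.9% NaCl and injected subcutaneously in the posterior midline of mice. Onset and severity of convulsions were scored, and ED50 was derived.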

[5] = tested on: Mus musculus; assay: Anticonvulsant activity in ip dosed albino mouse assessed as absence of hind limb tonic extension after 0.5 hrs by MES test; type: functional, Hindlimb; conditions: for ED50: Mus musculus, albino, Hindlimb, ip, 0.5 h
Method in brief: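 Mice given compound ip at 20–1000 µmol/kg, suspended in 0.5% methyl cellulose/water. Seizure induced 0.5 h later by electroconvulsometer, 50 mA, 60 cycle alternating current, 0.25 s via ear clip electrodes. Protection is reduced duration or absence of hind limb tonic extension. ED50 from at least three doses giving 10–90% protection.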

[6] = tested on: Rattus norvegicus; assay: CNS toxicity in albino rat assessed as duration of immobility at 100 umol/kg, ip after 0.5 hrs by Porsolt's swimpool test (Rvb= 113 +/- 3.1); conditions: in vivo
[7] = tested on: Rattus norvegicus; assay: Hepatotoxicity in albino rat assessed as serum SGOT level at 100 umol/kg, ip after 15 days (Rvb= 92.2 +/- 2.78); conditions: in vivo, 360 h
[8] = tested on: Rattus norvegicus; assay: Hepatotoxicity in albino rat assessed as serum SGPT level at 100 umol/kg, ip after 15 days (Rvb= 35.4 +/- 2.68); conditions: in vivo, 360 h
[9] = tested on: Rattus norvegicus; assay: CNS toxicity in albino rat assessed as duration of immobility at 100 umol/kg, ip after 0.5 hrs by Porsolt's swimpool test (Rvb= 97 +/- 2.2); conditions: in vivo
[10] = tested on: Rattus norvegicus; assay: CNS toxicity in albino rat assessed as duration of immobility at 100 umol/kg, ip after 0.5 hrs by Porsolt's swimpool test (Rvb= 128 +/- 2.4); conditions: in vivo
[11] = tested on: Rattus norvegicus; assay: CNS toxicity in albino rat assessed as duration of immobility at 100 umol/kg, ip after 0.5 hrs by Porsolt's swimpool test (Rvb= 87 +/- 1.5); conditions: in vivo

SMILES | Activity [1] | PI [2] | TD50 at 1 min [3] | ED50 [4] | pED50 [5] | ED50 [5] | Activity [6] | Activity [7] | Activity [8] | Activity [9] | Activity [10] | Activity [11]
COc1ccc(C2CC(Nc3nc4ccc(C)cc4s3)=NN2C(C)=O)cc1O (centres undefined) | 29.5% | 1.99 | 147 µmol/kg | 75.6 µmol/kg | 4.13 | 73.9 µmol/kg | 177 s |  |  |  |  | 
COc1ccc(C2CC(Nc3nc4ccc(C)cc4s3)=NN2C(C)=O)cc1 (centres undefined) | 2.08% | 4.68 | 174 µmol/kg | 39.4 µmol/kg | 4.43 | 37.3 µmol/kg |  | 95.4 U/ml | 38.4 U/ml | 163 s |  | 
CC(=O)N1N=C(Nc2nc3ccc(C)cc3s2)CC1c1ccc(O)cc1 (centres undefined) | 20.94% | 3.14 | 157 µmol/kg | 54.3 µmol/kg | 4.3 | 50.2 µmol/kg |  | 89.6 U/ml | 30.2 U/ml |  | 136 s | 
CC(=O)N1N=C(Nc2nc3ccc(C)cc3s2)CC1c1ccc(Cl)cc1 (centres undefined) | 35.62% | 4.86 | 123 µmol/kg | 27.5 µmol/kg | 4.59 | 25.5 µmol/kg |  | 93.3 U/ml | 33.1 U/ml |  |  | 91 s
